Results reported in article PMC10692477 (Acta Pharmaceutica Sinica. B, 2023).
Values joined by “and” are separate entries in the source; they are usually repeats but may differ in a detail not shown here. Identical values can stand only once.

Assays:
[1] = target: T1, AXL kinase (Homo sapiens, UniProt P30530); assay: AXL kinase inhibition, ELISA; assay type: biochemical; settings: for IC50: IC50 AXL kinase, ELISA, mean ± SD of two independent experiments; for inhibition at 0.1 µM: read-out: inhibition rate AXL kinase
T1 sequence (P30530 26-894): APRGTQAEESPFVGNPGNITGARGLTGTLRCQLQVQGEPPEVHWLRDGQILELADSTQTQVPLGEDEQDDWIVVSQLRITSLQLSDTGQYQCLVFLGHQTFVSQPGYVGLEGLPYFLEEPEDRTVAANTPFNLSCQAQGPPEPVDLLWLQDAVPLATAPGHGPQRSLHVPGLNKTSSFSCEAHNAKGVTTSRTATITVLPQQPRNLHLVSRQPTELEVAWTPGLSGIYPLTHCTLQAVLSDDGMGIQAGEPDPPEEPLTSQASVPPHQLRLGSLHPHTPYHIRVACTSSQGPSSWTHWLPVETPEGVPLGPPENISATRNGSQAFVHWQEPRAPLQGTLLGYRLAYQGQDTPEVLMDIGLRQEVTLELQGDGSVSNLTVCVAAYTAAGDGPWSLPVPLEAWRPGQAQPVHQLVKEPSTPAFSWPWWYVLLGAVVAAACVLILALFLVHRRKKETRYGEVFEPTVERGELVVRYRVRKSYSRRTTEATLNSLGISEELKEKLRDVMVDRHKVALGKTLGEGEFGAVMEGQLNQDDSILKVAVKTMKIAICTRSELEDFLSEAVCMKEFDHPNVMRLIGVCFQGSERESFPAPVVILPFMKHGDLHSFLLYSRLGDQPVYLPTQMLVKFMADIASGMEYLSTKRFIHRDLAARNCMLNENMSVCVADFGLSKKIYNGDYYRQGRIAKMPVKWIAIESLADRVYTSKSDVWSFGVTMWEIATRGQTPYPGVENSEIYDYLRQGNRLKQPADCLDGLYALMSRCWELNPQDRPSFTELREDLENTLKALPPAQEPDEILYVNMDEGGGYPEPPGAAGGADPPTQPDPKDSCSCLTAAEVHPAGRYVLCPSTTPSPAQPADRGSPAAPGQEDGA

[2] = test system: BaF3/TEL-AXL cells; assay: BaF3/TEL-AXL cell viability; assay type: cell-based; settings: 48 h, read-out: IC50 Cell viability
[3] = test system: AXL signaling pathway; assay: GAS6-stimulated AXL signaling in NCI-H1299 cells, Western blot; assay type: cell-based; settings: NCI-H1299, 1 h treatment, GAS6 500 ng/mL 15 min
Outline: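 NCI-H1299 cells in exponential growth were serum-deprived for 24 h, then given the test compound for 1 h and stimulated with GAS6 500 ng/mL for 15 min. Lysis was in 1× SDS sample buffer, followed by 10% SDS-PAGE and nitrocellulose transfer.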

[4] = test system: BaF3/TEL-AXL mouse xenograft; assay: BaF3/TEL-AXL cell-derived mouse xenograft model
[5] = Pharmacokinetics in ICR mice; assay type: in vivo; settings: mouse, serum

COc1cc2ncnc(Oc3ccc(NC(=O)c4c5n(n(-c6ccc(C)cc6)c4=O)CCCC5)cc3F)c2cc1OC [Compound 23]
IC50 [1]: 27.3 ± 2.6 nM

COc1cc2ncnc(Oc3ccc(NC(=O)c4c5n(n(-c6cc(F)ccc6F)c4=O)CCCC5)cc3C)c2cc1OC [Compound 40]
inhibition at 0.1 µM [1]: 35.7%

COc1cc2ncnc(Oc3ccc(NC(=O)c4c5n(n(-c6ccccc6C)c4=O)CCCC5)cc3F)c2cc1OC [Compound 22]
IC50 [2]: 7.6 ± 4.1 nM
IC50 [1]: 15.7 ± 1.7 nM

COc1cc2ncnc(Oc3ccc(NC(=O)c4c5n(n(-c6ccccc6)c4=O)CCCC5)nc3)c2cc1OC [Compound 51]
IC50 [2]: 3.3 ± 1.4 nM
IC50 [1]: 16.8 ± 3.5 nM

COc1cc2nccc(Oc3ccc(NC(=O)c4c5n(n(-c6ccc(F)cc6Cl)c4=O)CCCC5)cc3)c2cc1OC [Compound 63]
IC50 [2]: < 0.2 nM
IC50 [1]: < 10 nM and 2.3 nM

COc1cc2ncnc(Oc3ccc(NC(=O)c4c5n(n(-c6ccccc6)c4=O)CCCC5)cc3F)c2cc1OC [Compound 16]
IC50 [2]: < 0.1 nM

COc1cc2ncnc(Oc3ccc(NC(=O)c4c5n(n(-c6cc(F)ccc6F)c4=O)CCCC5)c(F)c3)c2cc1OC [Compound 32]
IC50 [1]: 37 ± 1.4 nM

Nc1nc(Nc2ccc3c(c2)CC[C@@H](N2CCCC2)CC3)nn1-c1cc2c(nn1)-c1ccccc1CCC2 [BGB324, reference compound]
IC50 [2]: 95.1 ± 3.7 nM
p-AKT level [3]: significantly inhibited
p-STAT3 level [3]: significantly inhibited
TGI ([4]; 50 mg/kg po bid): 92.0%

COc1cc2ncnc(Oc3ccc(NC(=O)c4c5n(n(-c6ccccc6)c4=O)CCCC5)cc3Cl)c2cc1OC [Compound 33]
IC50 [2]: 1650 ± 444 nM
IC50 [1]: 16.9 ± 2.5 nM

COc1cc2ncnc(Oc3ccc(NC(=O)c4c5n(n(-c6ccc(F)cc6)c4=O)CCCC5)cc3F)c2cc1OC [Compound 19]
IC50 [2]: < 0.1 nM

COc1cc2ncnc(Oc3ccc(NC(=O)c4c5n(n(-c6ccccc6Cl)c4=O)CCCC5)cc3F)c2cc1OC [Compound 20]
IC50 [2]: 7 ± 4.2 nM
IC50 [1]: 10.5 ± 0.5 nM

O=C(Nc1ccc(Oc2ccc3nncn3n2)cc1)c1c2n(n(-c3ccccc3)c1=O)CCCC2 [Compound 12]
inhibition at 0.1 µM [1]: -17.7%

COc1cc2ncnc(Oc3ccc(NC(=O)c4c5n(n(-c6ccccc6F)c4=O)CCCC5)cc3C)c2cc1OC [Compound 38]
inhibition at 0.1 µM [1]: 32.3%

COc1cc2ncnc(Oc3ccc(NC(=O)c4c5n(n(-c6cc(C)ccc6C)c4=O)CCCC5)cc3F)c2cc1OC [Compound 25]
IC50 [1]: 78.4 ± 2.1 nM

COc1cc2ncnc(Oc3ccc(NC(=O)c4c5n(n(-c6ccc(F)cc6)c4=O)CCCC5)c4ccccc34)c2cc1OC [Compound 54]
inhibition at 0.1 µM [1]: 39%

COc1cc2ncnc(Oc3ccc(NC(=O)c4c5n(n(-c6ccccc6F)c4=O)CCCC5)c4ccccc34)c2cc1OC [Compound 53]
inhibition at 0.1 µM [1]: 41.4%

O=C(Nc1ccc(Oc2ccn3nccc3n2)cc1)c1c2n(n(-c3ccccc3)c1=O)CCCC2 [Compound 13]
inhibition at 0.1 µM [1]: -18.9%

COc1cc2ncnc(Oc3ccc(NC(=O)c4c5n(n(-c6ccccc6)c4=O)CCCC5)cc3OC)c2cc1OC [Compound 41]
inhibition at 0.1 µM [1]: 56.4%

COc1cc2ncnc(Oc3ccc(NC(=O)c4c5n(n(-c6ccc(F)cc6)c4=O)CCCC5)cc3OC)c2cc1OC [Compound 43]
inhibition at 0.1 µM [1]: 19.9%

COc1cc2ncnc(Oc3ccc(NC(=O)c4c5n(n(-c6ccccc6F)c4=O)CCCC5)cc3)c2cc1OC [Compound 49]
inhibition at 0.1 µM [1]: 47.9%

COc1cc2ncnc(Oc3ccc(NC(=O)c4c5n(n(-c6ccc(F)cc6)c4=O)CCCC5)c(F)c3)c2cc1OC [Compound 31]
IC50 [1]: 30.5 ± 4.9 nM

COc1cc2nccc(Oc3ccc(NC(=O)c4c5n(n(-c6ccc(F)cc6F)c4=O)CCCC5)cc3)c2cc1OC [Compound 62]
IC50 [2]: 0.7 ± 0.3 nM
IC50 [1]: < 10 nM and 6.1 nM

COc1cc2ncnc(Oc3ccc(NC(=O)c4c5n(n(-c6ccccc6)c4=O)CCCC5)cc3C(F)(F)F)c2cc1OC [Compound 45]
inhibition at 0.1 µM [1]: 59.4%

COc1cc2nccc(Oc3ccc(NC(=O)c4c5n(n(-c6ccccc6)c4=O)CCCC5)cc3)c2cc1OC [Compound 56]
IC50 [2]: 1 ± 0.2 nM
IC50 [1]: 4 ± 0.4 nM

COc1cc2ncnc(Oc3ccc(NC(=O)c4c5n(n(-c6cc(F)ccc6F)c4=O)CCCC5)cc3)c2cc1OC [Compound 50]
IC50 [2]: 7.8 ± 0.7 nM

COc1cc2nccc(Oc3ccc(NC(=O)c4c5n(n(-c6ccccc6)c4=O)CCCC5)cn3)c2cc1OC [Compound 58]
inhibition at 0.1 µM [1]: 50.9%

COc1cc2ncnc(Oc3ccc(NC(=O)c4c5n(n(-c6cc(F)ccc6F)c4=O)CCCC5)cc3F)c2cc1OC [Compound 24]
IC50 [2]: < 0.1 nM
AUC(0-inf) ([5]; iv, 5 mg/kg): 49100 ng·h/mL
AUC(0-t) ([5]; iv, 5 mg/kg): 48900 ng·h/mL
clearance ([5]; iv, 5 mg/kg): 1.7 mL/min/kg
half-life ([5]; iv, 5 mg/kg): 3.38 h
AUC(0-inf) ([5]; po, 10 mg/kg): 14200 ng·h/mL
AUC(0-t) ([5]; po, 10 mg/kg): 13500 ng·h/mL
Cmax ([5]; po, 10 mg/kg): 1490 ng/mL
Tmax ([5]; po, 10 mg/kg): 2 h
bioavailability ([5]; po, 10 mg/kg): 13.8%
half-life ([5]; po, 10 mg/kg): 6.77 h

COc1cc2ncnc(Oc3ccc(NC(=O)c4c5n(n(-c6ccccc6F)c4=O)CCCC5)cc3F)c2cc1OC [Compound 17]
IC50 [2]: < 0.1 nM

COc1nc(OC)nc(Oc2ccc(NC(=O)c3c4n(n(-c5ccccc5)c3=O)CCCC4)cc2)n1 [Compound 14]
inhibition at 0.1 µM [1]: -6%

COc1cc2ncnc(Oc3ccc(NC(=O)c4c5n(n(-c6cc(F)ccc6F)c4=O)CCCC5)c4ccccc34)c2cc1OC [Compound 55]
inhibition at 0.1 µM [1]: 50.4%

COc1cc2ncnc(Oc3ccc(NC(=O)c4c5n(n(-c6ccc(F)cc6)c4=O)CCCC5)cc3C)c2cc1OC [Compound 39]
inhibition at 0.1 µM [1]: 15.6%

COc1cc2ncnc(Oc3ccc(NC(=O)c4c5n(n(-c6cccc(F)c6)c4=O)CCCC5)cc3F)c2cc1OC [Compound 18]
IC50 [2]: < 0.1 nM
TGI ([4]; 4 mg/kg po qd, 7 consecutive days): 89.5%
TGI ([4]; 20 mg/kg po qd, 7 consecutive days): 93.4%
body weight of tumor-bearing mice during the treatment ([4]; 4 and 20 mg/kg po qd): no significant body weight loss
AUC(0-inf) ([5]; iv, 5 mg/kg): 42100 ng·h/mL
AUC(0-t) ([5]; iv, 5 mg/kg): 34800 ng·h/mL
clearance ([5]; iv, 5 mg/kg): 2.05 mL/min/kg
half-life ([5]; iv, 5 mg/kg): 10.4 h
AUC(0-inf) ([5]; po, 10 mg/kg): 16000 ng·h/mL
AUC(0-t) ([5]; po, 10 mg/kg): 15900 ng·h/mL
Cmax ([5]; po, 10 mg/kg): 2970 ng/mL
Tmax ([5]; po, 10 mg/kg): 2 h
bioavailability ([5]; po, 10 mg/kg): 22.9%
half-life ([5]; po, 10 mg/kg): 3.24 h

COc1cc2ncnc(Oc3ccc(NC(=O)c4c5n(n(-c6ccccc6)c4=O)CCCC5)cc3C)c2cc1OC [Compound 37]
inhibition at 0.1 µM [1]: 23.2%

COc1cc2nccc(Oc3ccc(NC(=O)c4c5n(n(-c6ccccc6)c4=O)CCCC5)cc3F)c2cc1OC [Compound 57]
IC50 [2]: < 0.1 nM

COc1cc2ncnc(Oc3ccc(NC(=O)c4c5n(n(-c6ccccc6F)c4=O)CCCC5)c(F)c3)c2cc1OC [Compound 30]
IC50 [2]: < 0.1 nM
IC50 [1]: 13.4 ± 0.8 nM

COc1cc2ncnc(Oc3ccc(NC(=O)c4c5n(n(-c6ccccc6)c4=O)CCCC5)c(F)c3)c2cc1OC [Compound 29]
IC50 [2]: 2.3 ± 0.4 nM
IC50 [1]: 10 ± 1.4 nM

COc1cc2ncnc(Oc3ccc(NC(=O)c4c5n(n(-c6ccc(Cl)cc6)c4=O)CCCC5)cc3F)c2cc1OC [Compound 21]
IC50 [1]: 42.6 ± 6.2 nM

COc1cc2nccc(Oc3ccc(NC(=O)c4c5n(n(-c6cc(F)ccc6Cl)c4=O)CCCC5)cc3)c2cc1OC [Compound 61]
IC50 [2]: < 0.2 nM
IC50 [1]: < 10 nM and 0.7 nM

COc1cc2ncnc(Oc3ccc(NC(=O)c4c5n(n(-c6ccccc6F)c4=O)CCCC5)cc3Cl)c2cc1OC [Compound 34]
IC50 [1]: 30.9 ± 1.4 nM

COc1cc2ncnc(Oc3ccc(NC(=O)c4c5n(n(-c6ccccc6F)c4=O)CCCC5)cc3OC)c2cc1OC [Compound 42]
inhibition at 0.1 µM [1]: 28%

COc1cc2ncnc(Oc3ccc(NC(=O)c4c5n(n(-c6ccc(F)cc6F)c4=O)CCCC5)cc3F)c2cc1OC [Compound 27]
IC50 [1]: 25.1 ± 1.6 nM

COc1cc2ncnc(Oc3ccc(NC(=O)c4c5n(n(-c6ccccc6)c4=O)CCCC5)c4ccccc34)c2cc1OC [Compound 52]
inhibition at 0.1 µM [1]: 41%

COc1cc2nccc(Oc3ccc(NC(=O)c4c5n(n(-c6cc(F)ccc6F)c4=O)CCCC5)cc3)c2cc1OC [Compound 60]
IC50 [2]: < 0.2 nM
IC50 [1]: < 10 nM and 1.2 nM

COc1cc2ncnc(Oc3ccc(NC(=O)c4c5n(n(-c6cc(F)ccc6F)c4=O)CCCC5)cc3Cl)c2cc1OC [Compound 36]
IC50 [2]: 3630 ± 494 nM
IC50 [1]: 6.6 ± 2.9 nM

COc1cc2ncnc(Oc3ccc(NC(=O)c4c5n(n(-c6ccc(F)cc6)c4=O)CCCC5)cc3Cl)c2cc1OC [Compound 35]
IC50 [1]: 19.6 ± 1.9 nM
